Holding throughout (assay type): biochemical
For assay [1], the target named is T1, recombinant human DCXR (Homo sapiens, UniProt Q7Z4W1). In words: Chemical redox cycling by DCXR. The settings on record: for pEC50: EC50, half maximal concentration of quinones activating H2O2 production by redox cycling with DCXR, 5 μg/ml recombinant DCXR and 200 μM NADH; for Km / kcat: redox cycling.
Assay [2] addresses T1, recombinant human DCXR. In words: Inhibition of diacetyl reduction by DCXR. The gist of the method:
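Human DCXR, His-tagged, expressed in E. coli BL21(DE3) with 0.5 mM IPTG (4 h, 37 °C), Ni-NTA purified. 100 μL mixes: 600 μM NADH, 2 mM diacetyl, 1–2 μg DCXR, plus quinone inhibitor. Acetoin formed was quantified by HPLC against a standard calibration curve. Inhibition type and Ki were derived from kinetic analysis.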

The target in assay [3] is T1, recombinant human DCXR. In words: L-xylulose reduction by recombinant DCXR, substrate kinetics. Particulars: for Km / kcat: pH 7.0. An outline of the steps: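 Enzyme: recombinant His-tagged human DCXR from E. coli BL21(DE3), Ni-NTA purified. Reduction was assayed in 100 mM phosphate buffer pH 7.0 and started by adding enzyme. Initial rates of NADPH oxidation were read at 340 nm in a microplate reader. Rates were converted using NAD(P)H calibration curves made in the reaction mix.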

Assay [4] deals with T1, recombinant human DCXR. As to the kind of experiment: Inhibition of quinone redox cycling by DCXR. The settings on record: for Type of inhibition: inhibition of redox cycling with 9,10-phenanthrenequinone. An outline of the steps: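 Assay for redox cycling by His-tagged human DCXR (E. coli-expressed, Ni-NTA purified). Superoxide was measured as acetylated cytochrome c reduction at 550 nm. 100 μL mixes: 50 mM potassium phosphate pH 7.8, 50 μM acetylated cytochrome c, 0.2 mM NADPH, 20 μM 9,10-phenanthrenequinone, 1.2 or 1.6 μg DCXR, varied inhibitor. Competitive Ki was taken from Lineweaver–Burk plots.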

The target in assay [5] is T1, recombinant human DCXR. In words: Xylitol dehydrogenation. An outline of the steps: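 Recombinant His-tagged human DCXR (E. coli-expressed, Ni-NTA purified) oxidized xylitol in 0.1 mL reactions: 100 mM glycine buffer pH 9.5, 3 mM MgCl2, NADP+ and xylitol. Reactions were started by adding enzyme. NADPH formation was followed as the absorbance change at 340 nm in a microplate reader.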

Assay [6] addresses T1, recombinant human DCXR. In words: Diacetyl reduction by recombinant DCXR.
The target of assay [7] is T1, recombinant human DCXR. In words: Oxygen consumption during DCXR redox cycling. The settings on record: 600 μM NADH, 20 μM 9,10-phenanthrenequinone. The gist of the method:
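Clark-type oxygen electrode measurements used 16 μg recombinant human DCXR per 0.8 mL reaction. NADH and 9,10-phenanthrenequinone were run first to set a stable baseline, then DCXR was added to start the reaction. Diacetyl was added either after DCXR or at time zero (pretreatment). Short-chain fatty acids were added at set time points during cycling.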

[8] abbreviates: Ki, inhibition of diacetyl reduction.
The mark [9] stands for this setting: inhibition of diacetyl reduction.
The mark [10] stands for this setting: quinone varied, 200 μM NADPH fixed.
Where [11] appears, read: xylulose varied, 0.6 mM NADPH fixed.
Where [12] appears, read: NADPH varied, 6 mM xylulose fixed.
Setting [13] is: NADPH varied, 2 mM diacetyl fixed, pH 7.0.
[14] abbreviates: NADPH varied, 20 μM 9,10-PQ fixed.

The source of these data is publication PMC5708134 (Chemical research in toxicology, 2017).

pEC50, pIC50, pKi: −log10 of the molar value. Several values for one entry are separate records, joined by “and”; a condition that tells them apart may be missing. Equal entries are not always repeated. Entries after “also recorded” stand apart in the source; their conditions may differ.

T1 sequence (Q7Z4W1 whole entry): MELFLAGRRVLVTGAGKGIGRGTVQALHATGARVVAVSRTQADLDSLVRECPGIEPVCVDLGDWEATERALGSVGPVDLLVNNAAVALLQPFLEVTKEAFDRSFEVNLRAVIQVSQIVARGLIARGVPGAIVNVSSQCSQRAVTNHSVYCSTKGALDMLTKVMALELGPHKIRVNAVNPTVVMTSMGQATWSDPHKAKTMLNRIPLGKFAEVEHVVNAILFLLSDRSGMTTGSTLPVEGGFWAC

Consider `O=C1C=Cc2ccccc2C1=O` [1,2-naphthoquinone], for which the pEC50 in assay [1] was 5.82. In addition, in assay [2], the pIC50 is 5.54. Besides, the pKi in assay [2] (setting [8]) is 5.85 and 5.87. Besides, the Type of inhibition entry in assay [2] (setting [9]) is “competitive”.

Consider `O=C1C=CC(=O)c2ccccc21` [1,4-naphthoquinone], for which the pEC50 in assay [1] was 5.27. In addition, in assay [1] (setting [10]), the Km stood at 10.8 µM and the kcat was 0.0283 s⁻¹. In addition, in assay [2], the pIC50 is 4.93 and the pKi was 5.27. The Type of inhibition entry in assay [2] (setting [9]) is given as “competitive”.

For the molecule `O=C1C(=O)c2ccccc2-c2ccccc21` [9,10-phenanthrenequinone], the pEC50 in assay [1] was 5.77. In addition, in assay [2], the pIC50 is 5.03. The pKi in assay [2] (setting [8]) was 5.37. Moreover, in assay [2] (setting [9]), the Type of inhibition result is “competitive”.

Take `O=C(CO)[C@H](O)[C@@H](O)CO` [L-xylulose]: the Vmax in assay [3] (reduction of L-xylulose using NADPH as the cofactor) was determined as 33.8 µM/min. Further, in assay [3] (setting [11]), the Km was found to be 503 µM and the kcat came out at 1.09 S^−1. For the same molecule, the Type of inhibition entry in assay [4] is given as “competitive inhibitors; also recorded: competitive type inhibition”. The Type of inhibition result in assay [4] (listed as Xylulose) is listed as “competitive”.

`NC(=O)c1ccc[n+]([C@@H]2O[C@H](COP(=O)([O-])OP(=O)(O)OC[C@H]3O[C@@H](n4cnc5c(N)ncnc54)[C@H](OP(=O)(O)O)[C@@H]3O)[C@@H](O)[C@H]2O)c1` [NADP(+)]: the kcat in assay [5] (NADP(+) varied, 200 mM xylitol fixed) is on record as 1.7 S^−1. In addition, the Km in assay [5] (NADP(+) varied, 200 mM xylitol fixed, 100 mM glycine buffer with 3 mM MgCl2) turned out to be 110 µM. Further, the Vmax in assay [5] (oxidation of xylitol using NADP+ as the cofactor) worked out at 70.9 µM/min.

Regarding `NC(=O)C1=CN([C@@H]2O[C@H](COP(=O)(O)OP(=O)(O)OC[C@H]3O[C@@H](n4cnc5c(N)ncnc54)[C@H](OP(=O)(O)O)[C@@H]3O)[C@@H](O)[C@H]2O)C=CC1` [NADPH], the Km in assay [3] (setting [12]) is 24 µM; in assay [6] (setting [13]), 90 µM; in assay [1] (setting [14]), 31 µM. Moreover, the kcat is 1.55 S^−1 in assay [3] (setting [12]); 1.6 S^−1 and 1.60 S^−1 in assay [6] (setting [13]); 0.115 s⁻¹ in assay [1] (setting [14]). The Vmax in assay [6] (NADPH at fixed concentration of diacetyl) is 30.9 µM/min.

Consider `CCCC(=O)O` [butyric acid], for which the “Effect on oxygen consumption during redox cycling” value (shortened to “Effect”) in assay [7] (butyric acid 10 mM) is reported as “Inhibition of oxygen consumption”. Further, the pIC50 in assay [4] is 2.17; in assay [2] it was 3.02.

For the molecule `CC(=O)C(C)=O` [diacetyl, 2,3-butanedione], the “Effect” value in assay [7] (diacetyl 5 mM) is listed as “Inhibition of oxygen consumption”. Moreover, the kcat in assay [6] (diacetyl varied, 200 μM NADPH fixed, pH 7.0) came to 5.80 S^−1. In assay [4], the pKi is 3.72 and the Type of inhibition entry is “competitive inhibitors; also recorded: competitive type inhibition”. The Type of inhibition entry in assay [4] (listed as Diacetyl) is listed as “competitive”. The inhibition at 5000 µM in assay [4] (read-out: Inhibition of menadione-stimulated superoxide anion formation) is about 75%.

With `CCCCCCC(=O)O` [heptanoic acid], the pIC50 was 1.60 in assay [4] and 1.70 in assay [2].

As for `CCCCCC(=O)O` [hexanoic acid], the “Effect” value in assay [7] (hexanoic acid 50 mM) is listed as “Inhibition of oxygen consumption”. Besides, the figures for the pIC50 in assay [4] and in assay [2] were 1.44 and 2.21, respectively.

In the case of `CC1=CC(=O)c2ccccc2C1=O` [menadione, 2-methyl-1,4-naphthoquinone], in assay [2], the pIC50 was 4.28 and the pKi was 4.61. Moreover, in assay [2] (setting [9]), the Type of inhibition result is on record as “competitive type of inhibition”. Moreover, the inhibition at 300 µM in assay [2] (read-out: Inhibition of DCXR mediated reduction of diacetyl) was over 90%.

Turning to `CCCCC(=O)O` [pentanoic acid], the values for the pIC50 in assay [4] and in assay [2] were 1.55 and 2.36, respectively.

Broadly, the pEC50 is the negative decadic logarithm of the EC50, by convention in mol/L. What is called pIC50 is −log10 of the IC50, conventionally taken in molar units. Usually pKi stands for −log10 of the Ki, conventionally taken in molar units. The term Km denotes the concentration of substrate that gives half-maximal velocity. Usually Vmax stands for the top rate of the reaction or transport when substrate is in excess. What is called inhibition is the percentage by which the read-out fell short of the control.
